# Compound activity (PubChem BioAssay)
# The list is not random: actives were taken first. Their share in the collection is about 1.2%.
# TNAP act hi DEA: TNAP activators at high phosphate acceptor level, primary screen, biochemical, luminescence, uHTS; Alkaline phosphatase, tissue-nonspecific isozyme (Homo sapiens), P05186; purified TNAP, CDP-star luminescence, 1 M DEA, 30 min; hits give high values; 0 = EDTA background, 1 = DMSO-only activity; activation factor at 20 µM; 200,000 tested, under 10 active; AID 1136, 2008;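 active = activation factor at least 2 at 20 µM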
# Target sequence (P05186 whole entry, looked up): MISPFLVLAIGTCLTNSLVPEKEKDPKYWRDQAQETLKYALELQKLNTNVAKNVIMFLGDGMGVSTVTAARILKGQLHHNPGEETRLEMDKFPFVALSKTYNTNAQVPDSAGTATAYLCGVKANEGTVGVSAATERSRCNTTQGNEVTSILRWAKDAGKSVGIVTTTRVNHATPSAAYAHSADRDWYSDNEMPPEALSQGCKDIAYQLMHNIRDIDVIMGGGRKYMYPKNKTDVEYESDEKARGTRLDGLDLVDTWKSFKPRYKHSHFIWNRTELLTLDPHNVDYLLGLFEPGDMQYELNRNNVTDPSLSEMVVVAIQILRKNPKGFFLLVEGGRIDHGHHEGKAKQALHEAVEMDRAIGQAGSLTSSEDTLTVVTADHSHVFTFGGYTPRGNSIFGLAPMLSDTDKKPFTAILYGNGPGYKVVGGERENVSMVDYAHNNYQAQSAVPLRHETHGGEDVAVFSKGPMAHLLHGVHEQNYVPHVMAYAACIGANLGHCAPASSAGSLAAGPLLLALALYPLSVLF
#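 Control set: EDTA negative control, DMSO positive control / Assay system: human TNAP / Quantity: TNAP 1/800 final / Evaluation: TNAP activation factor scaled between EDTA and DMSO control wells / Measured by: luminescent substrate turnover signal / Compound dosing: one dose, 20 µM / Times: 30 min enzyme reaction at room temperature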
# INS promoter inh: inhibitors of insulin promoter-driven GFP, primary screen, imaging, TRM-6 cells, eGFP reporter, cell count; reporter expression induced with tamoxifen; inhibition, % at 2 µM; 0.9% of 130,000 active; AID 1273, 2008;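 active = inhibition above the mean plus 3 SD, with well images judged a real hit on visual review, cut at about 60% in these data, passing the limit was not always enough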
# Efa HMGR inh: inhibitors of E. faecalis class II HMGR, primary screen, biochemical, Enterococcus faecalis. 0.41% of 190,000 active. HMG-CoA reductase (Enterococcus faecalis, mvaE). AID 1066, 2008. inhibition, % at 10 µM. purified E. faecalis HMGR, NADPH absorbance 340 nm kinetic;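 active = inhibition above a set limit, the median over all tested compounds plus 3 SD, cut at about 9.5% in these data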;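 also: enzyme runs in reverse so mevalonate oxidation gives rising NADPH absorbance; 0% = complete reaction with DMSO and 100% = background rate lacking mevalonate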
# TNAP inh hi DEA: human TNAP enzyme inhibitors, primary screen, biochemical, luminescent, high phosphate acceptor level, uHTS | purified TNAP, CDP-star luminescence, 1 M DEA | Alkaline phosphatase, tissue-nonspecific isozyme (Homo sapiens), P05186 | 0.03% of 200,000 active | inhibition, % at 20 µM;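 active = over 50% inhibition of tissue-nonspecific alkaline phosphatase at 20 µM in the single-dose screen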;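 also: plate controls were DMSO wells for no effect and EDTA-quenched wells as full inhibition for full effect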
# TNAP inh noacc: human TNAP enzyme inhibitors, primary screen, biochemical, luminescent, no phosphate acceptor, uHTS. purified TNAP, CDP-star luminescence, 30 min. 0.26% of 200,000 active. AID 1012, 2008. inhibition, % at 20 µM. Alkaline phosphatase, tissue-nonspecific isozyme (Homo sapiens), P05186;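 active = tissue-nonspecific alkaline phosphatase inhibition above about 50% at 20 µM in the single-dose screen, limit read from the data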;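 also: 0% = DMSO negative control and 100% = EDTA positive control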
# * hit, by the source's call; . = no result given.
SMILES,TNAP act hi DEA,INS promoter inh,Efa HMGR inh,TNAP inh hi DEA,TNAP inh noacc
COc1ccc(C/C(C)=N/NS(=O)(=O)c2ccc(Br)cc2)cc1,1,.,15*,1,-6
Cc1ccc(S(=O)(=O)Nc2ccccc2/C=N/c2nc3ccccc3n2C)cc1,1,-21,-1,-2,16
O=C(C1=C[C@@H](C2CC2)C[C@@H](OCCCCO)O1)N1CCN(Cc2ccc3c(c2)OCO3)CC1,1,.,-3,-2,3
COc1ccc(C/C(C)=N/NC(=O)c2ccc(Cl)cc2)cc1,1,33,10*,-5,-36
CC(=O)N1CCN(C(=O)c2cc(C)nc3ccccc23)CC1,1.1,71*,-3,-6,-9
O=C(COc1ccc(Cl)cc1)NCCN1CCCCC1,1,-23,10*,-2,-10
Cc1ccc(NC(=O)COC(=O)CN2C(=O)C3CCCCC3C2=O)cc1S(=O)(=O)N1CCOCC1 (stereo unspecified),1,-20,-3,2,-14
COc1ccc2cc(C(c3nnnn3C3CCCC3)N3CCCCCC3)c3nnnn3c2c1 (stereo unspecified),1,-54,11*,-2,-11
Cc1cc(=O)oc2ccc(OC(=O)CC(C)C)cc12,1.1,.,0,-5,-13
COc1ccc(CCNC(=O)COc2ccc(S(=O)(=O)NC3CCCCC3)cc2Cl)cc1,1,.,-8,-2,5
CCCn1c(=S)[nH]c2ccccc2c1=O,1.1,.,15*,-5,-6
Brc1ccc(C=Nc2ccc(Nc3ccccc3)cc2)s1,1,27,-6,4,-5
CC(C)OCCCNCC(O)c1ccccc1 (stereo unspecified),1,-53,-5,-3,9
Cc1ccccc1NC(=S)NCc1ccc2c(c1)cc(C)n2C,1,-22,15*,-2,-3
CC1=C(C#N)C(/C=N/OCc2ccc(Cl)cc2)CC(=O)N1 (stereo unspecified),1,83*,2,4,-3
Cn1nc(C(=O)NCc2ccco2)c2ccccc2c1=O,1,62*,-6,-5,-11
O=C(CS(=O)(=O)c1ccccc1)NCc1ccco1,1.1,-27,0,-7,-11
CN(C)c1ccc(S(=O)(=O)c2ccc(Cl)cc2)cc1,1,74*,1,-2,-7
CCNc1nc(NCC)nc(N(n2cnnc2)S(=O)(=O)c2ccc(C)cc2)n1,1,80*,-8,-4,10
Fc1ccc(-c2[nH]ncc2-c2nnnn2-c2ccccc2)c(F)c1,0.9,.,1,6,84*
CCn1cc(Cl)c(C(=O)N2N=C(c3ccc4ccccc4c3)CC2c2ccccc2O)n1 (stereo unspecified),1,67*,0,0,-1
CCCc1nn2c(N)c(/C=C3\C=Nc4ccccc43)c(=O)nc2s1,1,21,-2,5,58*
Cc1[nH][nH]c(=O)c1C(c1c(C)[nH][nH]c1=O)c1cn(Cc2ccccc2Cl)c2ccccc12,0.8,15,67*,21,-25
COc1ccc(C(CC(=O)c2ccc(C)cc2)C(C#N)C#N)cc1OC (stereo unspecified),1,41,-7,0,-1
COc1cc(C(c2c(C)[nH][nH]c2=O)c2c(C)[nH][nH]c2=O)cc(OC)c1OC,1,.,2,-1,-7
SMILES,TNAP act hi DEA,INS promoter inh,Efa HMGR inh,TNAP inh hi DEA,TNAP inh noacc
COC(=O)C1=NN(c2cccc(C)c2)C2C(=O)N(c3ccccc3OC)C(=O)C12 (stereo unspecified),1,.,-7,4,-12
Cc1[nH]n(-c2ccccc2)c(=S)c1C=Nc1ccc([N+](=O)[O-])cc1,1,0,-1,-1,4
CCCCNC(=S)Nc1ccc(OC)nc1,1,50,-5,-4,-13
CS(=O)(=O)CCC(C(=O)OCc1ccc(Br)cc1)N1C(=O)c2ccccc2C1=O (stereo unspecified),1,.,2,0,-13
CC1(C)Cc2ccccc2C(NNC(=O)c2ccncc2)=N1,1.1,27,2,-5,-3
O=C(CSc1nc(-c2ccccc2)nc2c1Cc1ccccc1O2)Nc1ccc(C(=O)O)cc1,1,.,15*,-3,-19
